# Results: ChEMBL document CHEMBL1123706, “Design of alternate substrate inhibitors of serine proteases. Synergistic use of alkyl substitution to impede enzyme-catalyzed deacylation” (J Med Chem, 1987)
# What was measured:
# Neutrophil elastase = molecular target: T1, Neutrophil elastase (Homo sapiens, UniProt P08246); test: Binding affinity against human leukocyte elastase was determined
# T1 sequence (P08246 whole entry): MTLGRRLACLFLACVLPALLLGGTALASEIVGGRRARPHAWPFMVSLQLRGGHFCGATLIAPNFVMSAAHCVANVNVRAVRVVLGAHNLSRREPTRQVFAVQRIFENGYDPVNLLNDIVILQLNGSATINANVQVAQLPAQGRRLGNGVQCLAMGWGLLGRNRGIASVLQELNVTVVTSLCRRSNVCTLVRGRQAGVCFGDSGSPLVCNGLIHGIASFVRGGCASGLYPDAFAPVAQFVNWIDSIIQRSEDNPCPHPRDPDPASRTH
# Summary of the method: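 Elastase purified from human leukocytes and assayed by the progress-curve method. Enzyme turnover of a fluorogenic coumarin substrate at about 0.04 Km served as a probe of free enzyme. Buffer was 25 mM K+ HEPES, 1 M NaCl, 0.1% Brij 35, pH 7.8, 25 °C. Read-out was fluorescence at 400 nm excitation and 505 nm emission.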
# [1] = molecular target: T2, Neutrophil elastase (Homo sapiens) (UniProt P08246); test: Rate of deacylation by human leukocyte elastase
# T2 sequence (whole entry): T1 sequence (P08246 whole entry)
# Summary of the method: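 Otherwise, acyl enzyme was prepared and isolated on Sephadex G-25 at low pH. Deacylation was followed as the return of activity after dilution into assay buffer containing fluorogenic substrate.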
# [2] = molecular target: T2, Neutrophil elastase (Homo sapiens)
SMILES,Ki (Neutrophil elastase),k off [1],k1 [2]
Cc1cccc2nc(NC(C)C)oc(=O)c12,1.5 nM,–,–
CC(C)Nc1nc2ccccc2c(=O)o1,52 nM,0.003 s⁻¹,59000 M⁻¹ s⁻¹
CCNc1nc2ccccc2c(=O)o1,51 nM,–,–
CCCCCCNc1nc2ccccc2c(=O)o1,3600 nM,–,–
CCCCNc1nc2cccc(CC)c2c(=O)o1,4.2 nM,0.00053 s⁻¹,130000 M⁻¹ s⁻¹
CCCCNc1nc2cccc(C)c2c(=O)o1,23 nM,–,–
CCC(C)Nc1nc2ccccc2c(=O)o1 (centres undefined),43 nM,–,–
Nc1nc2ccccc2c(=O)o1,63000 nM,–,–

# Further lines, results first:
Ki (Neutrophil elastase),k off [1],k1 [2],SMILES
6900 nM,–,–,CNc1nc2ccccc2c(=O)o1
6 nM,0.00034 s⁻¹,56000 M⁻¹ s⁻¹,CCCNc1nc2cccc(C)c2c(=O)o1
91 nM,–,–,CCCNc1nc2ccccc2c(=O)o1
31000 nM,0.15 s⁻¹,4800 M⁻¹ s⁻¹,CNc1nc2cccc(C)c2c(=O)o1
0.94 nM,–,–,CCc1cccc2nc(NC(C)C)oc(=O)c12
34 nM,–,–,CCNc1nc2cccc(C)c2c(=O)o1
84 nM,–,–,CCCCNc1nc2ccccc2c(=O)o1
5100 nM,–,–,CCc1cccc2nc(N)oc(=O)c12
